Converted amounts (≈) assume the structure as drawn.
Key:
Saccharomyces cerevisiae [1] = assay: Antifungal activity against Saccharomyces cerevisiae 1140; format: functional
How it was run: (§1)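 Agar-well diffusion on mutant yeast lawns (1140 ise1 rad52; 1353 ISE+ rad52 top1; 1138 ise2 rad52). Stationary-phase YEPD cultures resuspended in 0.9% saline to 25% transmission at 600 nm, flooded onto YEPD agar with 0.8% Noble agar overlay, dried. Samples in DMSO-MeOH (1:1) added to 6-7 mm wells; nystatin control at 20 μg/mL; 30 °C, 36–48 h; IC12 (dose giving 12-mm zone) from dose–response curve.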

Saccharomyces cerevisiae [2] = assay: Antifungal activity against Saccharomyces cerevisiae 1138; format: functional; how it was run: as §1
Candida albicans = assay: Antifungal activity against Candida albicans SC5314; format: functional
Saccharomyces cerevisiae [3] = assay: Antifungal activity against Saccharomyces cerevisiae 1353; format: functional; how it was run: as §1
Saccharomyces cerevisiae [4] = assay: Antifungal activity against Saccharomyces cerevisiae Sc7; format: functional
M109 = assay: Cytotoxicity against mouse M109 cells; format: functional, cell-based

MIC (Candida albicans) [µg/mL]	MIC (Saccharomyces cerevisiae [4]) [µg/mL]	Compound	IC12 (Saccharomyces cerevisiae [1]) [µg/mL]	IC12 (Saccharomyces cerevisiae [2]) [µg/mL]	IC12 (Saccharomyces cerevisiae [3]) [µg/mL]	IC50 (M109) [µg/mL]
12.5 (≈ 31.4 µM)	6.25 (≈ 15.7 µM)	C[C@H]1CCC([C@H](C)[C@H]2CC[C@H]3[C@@H]4CC=C5C[C@@H](O)CC[C@]5(C)[C@H]4CC[C@]23C)=NC1	1.12	0.88	0.69	–
< 3.1	6.25 (≈ 15.1 µM)	C[C@H](C1=NC[C@](C)(O)CC1)[C@H]1CC[C@H]2[C@@H]3CC=C4C[C@@H](O)CC[C@]4(C)[C@H]3CC[C@]12C	2.5	0.35	4	31.2 (≈ 75.4 µM)
400 (≈ 967 µM)	200 (≈ 484 µM)	C[C@H]1CCC([C@H](C)[C@H]2CC[C@H]3[C@@H]4CC=C5[C@@H](O)[C@@H](O)CC[C@]5(C)[C@H]4CC[C@]23C)=NC1	23	10	24	10.5 (≈ 25.4 µM)
–	–	C[C@H]1CCC([C@H](C)[C@H]2CC[C@H]3[C@@H]4CCC5=CC(=O)CC[C@]5(C)[C@H]4CC[C@]23C)=NC1	45	14	50	16.8 (≈ 42.5 µM)
200 (≈ 484 µM)	100 (≈ 242 µM)	C[C@H]1CCC([C@@H](C)[C@H]2CC[C@H]3[C@@H]4CC=C5[C@@H](O)[C@@H](O)CC[C@]5(C)[C@H]4CC[C@]23C)=NC1	10	12	> 50	15.5 (≈ 37.5 µM)
1.6 (≈ 1.73 µM)	12.5 (≈ 13.5 µM)	C[C@@H]1[C@H](O)[C@@H](C)/C=C/C=C/C=C/C=C/C=C/C=C/C=C/[C@H](O[C@@H]2O[C@H](C)[C@@H](O)[C@H](N)[C@@H]2O)C[C@@H]2O[C@](O)(C[C@@H](O)C[C@@H](O)[C@H](O)CC[C@@H](O)C[C@@H](O)CC(=O)O[C@H]1C)C[C@H](O)[C@H]2C(=O)O [AMPHOTERICIN B]	15.6	8.1	25	7.5 (≈ 8.12 µM)
–	–	C[C@H]1CC[C@@H]([C@@H](C)[C@H]2CC[C@H]3[C@@H]4CC=C5C[C@@H](O)CC[C@]5(C)[C@H]4CC[C@]23C)NC1 [VERAMILINE]	3	3	4	–
25 (≈ 62.9 µM)	6.25 (≈ 15.7 µM)	C[C@H]1CCC([C@@H](C)[C@H]2CC[C@H]3[C@@H]4CC=C5C[C@@H](O)CC[C@]5(C)[C@H]4CC[C@]23C)=NC1 [VERAZINE]	0.25	0.14	0.14	12.5 (≈ 31.4 µM)

Compound	MIC (Candida albicans) [µg/mL]	MIC (Saccharomyces cerevisiae [4]) [µg/mL]	IC12 (Saccharomyces cerevisiae [1]) [µg/mL]	IC12 (Saccharomyces cerevisiae [2]) [µg/mL]	IC12 (Saccharomyces cerevisiae [3]) [µg/mL]	IC50 (M109) [µg/mL]
Cc1cnc([C@H](C)[C@H]2CC[C@H]3[C@@H]4CC=C5C[C@@H](O)CC[C@]5(C)[C@H]4CC[C@]23C)c(O)c1 [ECLIPTALBINE]	20 (≈ 48.8 µM)	20 (≈ 48.8 µM)	0.7	0.04	0.4	> 20
CC(=O)N1CCN(c2ccc(OCC3COC(Cn4ccnc4)(c4ccc(Cl)cc4Cl)O3)cc2)CC1 (centres undefined) [KETOCONAZOLE]	< 0.8	1.6 (≈ 3.01 µM)	4.8	2.5	9.4	17 (≈ 32 µM)

— ChEMBL document CHEMBL1150957, “DNA-damaging steroidal alkaloids from Eclipta alba from the suriname rainforest1” (J Nat Prod, 1998)
